CHRM4 antagonist: human M4 muscarinic receptor antagonists, primary screen, CHO cells, Fluo-8 calcium fluorescence; CHO-hM4 cells, ACh EC80; 360,000 tested, 0.73% active; inhibition, % at 3 µM;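 active = inhibition above its plate's cutoff, the mean inhibition of sample wells plus 3 SD, cut at about 27% in these data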
M4 ag: human M4 muscarinic receptor agonists, primary screen, CHO-K1 cells, Fluo-8 calcium fluorescence; AID 624127, 2012; activation, % at 3 µM; CHO-K1 hM4/Gqi5; vehicle 0%, full acetylcholine response 100%; Muscarinic acetylcholine receptor M4 (Homo sapiens), P08173; 360,000 tested, 0.14% active;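 active = activation above the run mean over all test wells plus 3 SD, cut at about 32% in these data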;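 also: peak over basal fluorescence ratio per well then scaled between controls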
CHRM4 PAM: human M4 muscarinic receptor positive allosteric modulators, primary screen, CHO-K1 cells, Fluo-8 calcium fluorescence; Muscarinic acetylcholine receptor M4 (Homo sapiens), P08173; CHO-K1 hM4/Gqi5, ACh EC20; 0% = ACh EC20, 100% = maximal ACh; 360,000 tested, 0.4% active; activation, % at 3 µM; AID 624126, 2012;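 active = activation above its plate's cutoff, the mean activation of sample wells plus 3 SD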
M5 ag: human M5 muscarinic receptor agonists, primary screen, CHO-K1 cells, Fluo-8 calcium fluorescence; Muscarinic acetylcholine receptor M5 (Homo sapiens), P08912; AID 624037, 2012; CHO-K1 hM5 cells; 0% DMSO wells, 100% maximal acetylcholine response; activation, % at 3 µM; 360,000 tested, 0.19% active;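 active = activation above the run's mean over test compounds plus 3 SD, cut at about 23% in these data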;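 also: signal is peak over basal fluorescence ratio across the kinetic read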
Target sequence (P08912 whole entry, looked up): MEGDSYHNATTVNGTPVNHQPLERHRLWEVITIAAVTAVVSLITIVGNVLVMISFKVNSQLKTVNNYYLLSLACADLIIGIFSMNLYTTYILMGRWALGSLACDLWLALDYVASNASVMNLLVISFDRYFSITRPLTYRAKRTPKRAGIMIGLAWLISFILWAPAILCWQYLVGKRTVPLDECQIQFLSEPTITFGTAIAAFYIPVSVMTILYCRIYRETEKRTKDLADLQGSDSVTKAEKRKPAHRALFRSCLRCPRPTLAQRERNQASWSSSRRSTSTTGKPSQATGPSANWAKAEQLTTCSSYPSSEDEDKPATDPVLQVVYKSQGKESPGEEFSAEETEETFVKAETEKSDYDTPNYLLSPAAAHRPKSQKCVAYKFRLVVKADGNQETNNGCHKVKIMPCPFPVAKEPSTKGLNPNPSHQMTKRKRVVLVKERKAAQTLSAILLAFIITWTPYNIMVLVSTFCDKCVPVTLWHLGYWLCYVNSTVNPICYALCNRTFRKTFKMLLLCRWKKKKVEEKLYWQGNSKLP
CHRM5 PAM: human M5 muscarinic receptor positive allosteric modulators, primary screen, CHO-K1 cells, Fluo-8 calcium fluorescence. Muscarinic acetylcholine receptor M5 (Homo sapiens), P08912. CHO-K1 hM5, ACh EC20 PAM; 0% = ACh EC20, 100% = ACh EC100. activation, % at 3 µM. 360,000 tested, 0.3% active;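 active = activation above the run cutoff, the mean activation of all test compounds plus 3 SD, cut at about 18% in these data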
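system = human M5 receptor in CHO-K1 cells | compound = one concentration, 3 µM final (nominal) | schedule = Post-acetylcholine fluorescence recording 140 s | signal = Fluo-8 calcium dye fluorescence, kinetic read | benchmarks = low control EC20 acetylcholine (0%), high control EC100 acetylcholine (100%) | repeats = singlicate, one well per test compound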
CHRM5 antagonist: human M5 muscarinic receptor antagonists, primary screen, CHO cells, Fluo-8 calcium fluorescence; Muscarinic acetylcholine receptor M5 (Homo sapiens), P08912; CHO-hM5 cells, ACh EC80; inhibition, % at 3 µM; 360,000 tested, 0.59% active;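 active = inhibition above a per-plate cutoff, the mean of that plate's test compounds plus 3 SD, cut at about 27% in these data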
Hits are given with their value. Hits are enriched below; roughly 1.9% of the tested compounds scored in any of these assays.

How did CCCCN(C(=O)CCC(=O)Nc1cc(C)on1)C(C(=O)NC1CCCC1)c1ccc(F)cc1 (stereo not given) do in these assays?
CHRM4 antagonist: inactive; M4 ag: inactive; CHRM4 PAM: inactive; M5 ag: inactive; CHRM5 PAM: 20; CHRM5 antagonist: inactive

What do the screens show for `CCCS(=O)(=O)NC(=O)C1(C)CCCN(C(=O)c2ccccc2C(F)(F)F)C1` (stereo not given)?
CHRM4 antagonist: inactive; M4 ag: inactive; CHRM4 PAM: inactive; M5 ag: inactive; CHRM5 PAM: inactive; CHRM5 antagonist: inactive

Results for C[C@H]1CN([C@@H](C)CO)C(=O)CCCn2nncc2CO[C@H]1CN(C)S(=O)(=O)c1ccc2ccccc2c1 ?
CHRM4 antagonist: inactive; M4 ag: inactive; CHRM4 PAM: inactive; M5 ag: inactive; CHRM5 PAM: inactive; CHRM5 antagonist: inactive

How did Cc1c(CCC(=O)O)c(=O)oc2cc3occ(-c4ccc(F)cc4)c3cc12 do in these assays?
CHRM4 antagonist: inactive; M4 ag: inactive; CHRM4 PAM: inactive; M5 ag: inactive; CHRM5 PAM: 35.5; CHRM5 antagonist: 37.5

Results for CC(C)c1cc(C(C)C)c(S(=O)(=O)NC(c2ccccn2)C23CC2C3)c(C(C)C)c1 (stereo not given) ?
CHRM4 antagonist: inactive; M4 ag: inactive; CHRM4 PAM: inactive; M5 ag: inactive; CHRM5 PAM: inactive; CHRM5 antagonist: inactive

Results for CN1CCN(CCn2c(=S)[nH]c3ccccc3c2=O)CC1 ?
CHRM4 antagonist: inactive; M4 ag: inactive; CHRM4 PAM: inactive; M5 ag: inactive; CHRM5 PAM: inactive; CHRM5 antagonist: 33

What do the screens show for `O=C1N/C(=N\S(=O)(=O)c2ccccc2)S/C1=C\c1cc([N+](=O)[O-])ccc1O`?
CHRM4 antagonist: inactive; M4 ag: 125; CHRM4 PAM: inactive; M5 ag: 45; CHRM5 PAM: inactive; CHRM5 antagonist: inactive

What do the screens show for `CCCCCCCCC[n+]1cccc2c3ccccc3ccc21`?
CHRM4 antagonist: 69.7; M4 ag: inactive; CHRM4 PAM: inactive; M5 ag: inactive; CHRM5 PAM: inactive; CHRM5 antagonist: 40.7

How did COc1cccc(-c2cccc3c2NC(=O)C3(C)Cc2cccc(F)c2)c1 (stereo not given) do in these assays?
CHRM4 antagonist: inactive; M4 ag: inactive; CHRM4 PAM: inactive; M5 ag: inactive; CHRM5 PAM: inactive; CHRM5 antagonist: inactive

Results for CCOc1ccccc1N1CCN(c2ncnc3scc(-c4ccc(OC)cc4)c23)CC1 ?
CHRM4 antagonist: 27; M4 ag: inactive; CHRM4 PAM: inactive; M5 ag: inactive; CHRM5 PAM: inactive; CHRM5 antagonist: inactive

What do the screens show for `CN(C)/C=C1\C=C2C(=O)c3ccccc3N2C1=O`?
CHRM4 antagonist: inactive; M4 ag: 65; CHRM4 PAM: inactive; M5 ag: 110; CHRM5 PAM: inactive; CHRM5 antagonist: inactive

What do the screens show for `Nc1nc(Nc2ccccc2F)sc1C(=O)c1ccccc1`?
CHRM4 antagonist: inactive; M4 ag: inactive; CHRM4 PAM: inactive; M5 ag: 28; CHRM5 PAM: inactive; CHRM5 antagonist: inactive

How did Cc1ccc(S(=O)(=O)N2C(c3ccccc3)CC(=O)C3CN(S(=O)(=O)c4ccc(Cl)cc4)C(c4ccccc4)CC32)cc1 (stereo not given) do in these assays?
CHRM4 antagonist: inactive; M4 ag: inactive; CHRM4 PAM: inactive; M5 ag: inactive; CHRM5 PAM: inactive; CHRM5 antagonist: inactive

Results for COc1cccc(Cn2cnc(-c3ccccc3OC)c2C2CC2)c1 ?
CHRM4 antagonist: inactive; M4 ag: inactive; CHRM4 PAM: inactive; M5 ag: inactive; CHRM5 PAM: inactive; CHRM5 antagonist: inactive

Results for CC1(C(=O)NCc2cccs2)Cc2c(-c3ccc(C(N)=O)cc3)ccnc2O1 (stereo not given) ?
CHRM4 antagonist: inactive; M4 ag: inactive; CHRM4 PAM: inactive; M5 ag: inactive; CHRM5 PAM: inactive; CHRM5 antagonist: inactive

What do the screens show for `COC(=O)CCCCC(=O)OC`?
CHRM4 antagonist: inactive; M4 ag: inactive; CHRM4 PAM: inactive; M5 ag: inactive; CHRM5 PAM: inactive; CHRM5 antagonist: inactive

How did COc1cccc(CNC(=O)Cn2nc(C)c([N+](=O)[O-])c2C)c1 do in these assays?
CHRM4 antagonist: inactive; M4 ag: inactive; CHRM4 PAM: inactive; M5 ag: inactive; CHRM5 PAM: 21; CHRM5 antagonist: inactive

Results for CCOC(=O)c1ccc(NC(=S)N2CCSC2c2ccc(Br)cc2)cc1 (stereo not given) ?
CHRM4 antagonist: 28; M4 ag: 46; CHRM4 PAM: inactive; M5 ag: inactive; CHRM5 PAM: inactive; CHRM5 antagonist: inactive

Results for CC1OC2CC(=O)OC2C2=C1C(=O)c1c(O)cccc1C2=O (stereo not given) ?
CHRM4 antagonist: 29; M4 ag: inactive; CHRM4 PAM: inactive; M5 ag: inactive; CHRM5 PAM: inactive; CHRM5 antagonist: 45

How did COc1ccc(OC)c(-c2cc(C(=O)Nc3ccccc3C(N)=O)c3ccccc3n2)c1 do in these assays?
CHRM4 antagonist: 31; M4 ag: inactive; CHRM4 PAM: inactive; M5 ag: inactive; CHRM5 PAM: inactive; CHRM5 antagonist: inactive

What do the screens show for `CN(C)c1ccc(-c2csc(C(O)c3ccc(F)c(F)c3)n2)cc1` (stereo not given)?
CHRM4 antagonist: 45.6; M4 ag: 101.7; CHRM4 PAM: inactive; M5 ag: 50.0; CHRM5 PAM: inactive; CHRM5 antagonist: 37.2

What do the screens show for `CCN(CC#CCC(O)(c1ccccc1)c1ccccc1)C(C)C`?
CHRM4 antagonist: 31; M4 ag: inactive; CHRM4 PAM: inactive; M5 ag: inactive; CHRM5 PAM: inactive; CHRM5 antagonist: inactive

Results for CCOC(=O)c1cnc2c(C)cc(Cl)cc2c1NCCCN1CCOCC1 ?
CHRM4 antagonist: inactive; M4 ag: inactive; CHRM4 PAM: inactive; M5 ag: inactive; CHRM5 PAM: inactive; CHRM5 antagonist: inactive

How did COc1ccccc1-c1c(C(F)(F)F)oc2cc(OC(=O)c3ccc([N+](=O)[O-])cc3)ccc2c1=O do in these assays?
CHRM4 antagonist: inactive; M4 ag: inactive; CHRM4 PAM: 21; M5 ag: inactive; CHRM5 PAM: inactive; CHRM5 antagonist: inactive

How did Cc1scc(C(=O)NCc2ccco2)c1-c1ccccc1 do in these assays?
CHRM4 antagonist: inactive; M4 ag: inactive; CHRM4 PAM: 42; M5 ag: inactive; CHRM5 PAM: inactive; CHRM5 antagonist: inactive

How did CN1C(=O)/C(=C/c2ccccc2OCc2cccc(F)c2)N(C)C1=S do in these assays?
CHRM4 antagonist: 64.8; M4 ag: inactive; CHRM4 PAM: inactive; M5 ag: inactive; CHRM5 PAM: inactive; CHRM5 antagonist: 44.9

How did Cc1ccc2c(c1)C(=O)C(=O)N2Cc1ccc(Br)cc1 do in these assays?
CHRM4 antagonist: inactive; M4 ag: inactive; CHRM4 PAM: inactive; M5 ag: 31; CHRM5 PAM: inactive; CHRM5 antagonist: inactive

Screening results deposited in PubChem by The Scripps Research Institute Molecular Screening Center.
